Results as given in ChEMBL document CHEMBL1240314, “Small-molecule inhibitor of p53 binding to mitochondria protects mice from gamma radiation” (2006).
Active and inactive are the calls of the source. The rule behind the calls is not given here.

Tests used:
[1] = molecular target: Cellular tumor antigen p53 (Homo sapiens) (UniProt P04637); test: Binding affinity to p53 assessed as reduction in mitochondrial-bound p53 level at 50 uM
Method in brief: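 Cell-free reconstitution: freshly isolated HeLa or Saos-2 mitochondria (40 mg as printed) incubated 1 h at 37 °C with purified baculoviral human wild-type p53 (60 ng) plus compound in MS buffer with CaCl2; mitochondria pelleted, washed three times, p53 cosedimentation by western blot, mt-Hsp75 loading control.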

[2] = molecular target: Cellular tumor antigen p53 (Homo sapiens) (UniProt P04637); test: Binding affinity to p53 transfected in human […] cells assessed as reduction in p53 bound-Bcl-2 at 15 uM after 48 hrs; type: cell-based; details: HEK293
Method in brief: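 293T cells cotransfected with Flag-tagged wild-type Bcl-xL or Bcl-2 plus wild-type p53 plasmid; compound 15 mM (so in the source) applied 24 h after transfection; lysates (1 mg protein) immunoprecipitated with anti-Flag M2 gel, bound p53 detected with HRP-conjugated DO-1.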

Thymocyte [3] = test: Antiapoptotic activity against dexamethasone-induced apoptosis in mouse thymocyte at 10 uM; type: functional, cell-based
Method in brief: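 Primary thymocytes from 4-week-old p53-null C57Bl/6 mice, short-term culture; dexamethasone 0.5 mM, 24 h, with compound at 10 mM as printed; viability by trypan blue (0.1%) or annexin/PI FACScan; means ± s.d., n = 3.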

[4] = Antiapoptotic activity against gamma irradiation-induced apoptosis in mouse thymocyte assessed as cytosolic Cyt c concentration at 20 uM; type: functional, cell-based
Method in brief: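 Thymocytes (20 × 10^6) from 5-week-old C57Bl/6J mice irradiated with 10 Gy gamma, with or without compound ([…] as printed); cytosolic fractions isolated 5 h after irradiation and probed for cytochrome c by western blot.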

[5] = molecular target: Cellular tumor antigen p53 (Homo sapiens) (UniProt P04637); test: Inhibition of p53-dependent transactivation of p21 in gamma-stimulated human ConA cells; type: cell-based
Method in brief: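 ConA cells given 10 µM test agent and 10 Gy gamma irradiation. Protein extracts taken 6 h post-irradiation and p21 detected by immunoblotting.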

HeLa = test: Antiapoptotic activity against staurosporine-induced cell death in human HeLa cells assessed as cell survival at 10 uM after 24 hrs by methylene blue assay; type: functional, cell-based
WI-38 = test: Antiapoptotic activity against Fas-induced apoptosis in human WI38 cells assessed as cell survival at 0.1 uM to 10 uM after 24 hrs by methylene blue assay in presence of 1 ug/ml cycloheximidine; type: functional, cell-based
[6] = molecular target: Cellular tumor antigen p53 (Mus musculus) (UniProt P02340); test: Inhibition of p53-mediated apoptosis in mouse fibroblast assessed as cell survival at 10 uM after 24 hrs by methylene blue assay
Target sequence in this assay (P02340 whole entry): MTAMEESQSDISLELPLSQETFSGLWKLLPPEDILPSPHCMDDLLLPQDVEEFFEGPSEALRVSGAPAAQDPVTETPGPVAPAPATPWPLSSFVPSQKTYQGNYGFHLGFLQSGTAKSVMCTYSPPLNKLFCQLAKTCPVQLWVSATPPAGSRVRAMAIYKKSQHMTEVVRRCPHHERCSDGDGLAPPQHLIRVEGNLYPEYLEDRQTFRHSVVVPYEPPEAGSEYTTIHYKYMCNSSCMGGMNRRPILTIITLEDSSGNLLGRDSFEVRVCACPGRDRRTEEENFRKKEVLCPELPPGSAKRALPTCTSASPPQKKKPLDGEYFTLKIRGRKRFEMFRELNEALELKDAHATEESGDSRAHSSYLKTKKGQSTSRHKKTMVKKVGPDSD

[7] = molecular target: Cellular tumor antigen p53 (Homo sapiens) (UniProt P04637); test: Inhibition of p53-mediated apoptosis in human Saos-2 cells harboring p53 expressing lentiviral vector assessed as cell survival at 10 uM after 48 hrs by methylene blue assay; type: cell-based
Method in brief: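 Saos-2 cells infected with p53-expressing lentivirus; 10 µM test agent added 5 h after infection. Survival assessed 48 h after infection by methylene blue (0.5%) staining of attached cells and optical density read-out. Means ± s.d., n = 3.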

Mus musculus = test: Protection against 9 Gy gamma radiation-induced death in mouse assessed as increase in survival at 40 mg/kg, ip; type: functional; details: route intraperitoneal
Method in brief: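 Male C57Bl/6J mice, 8–10 weeks old, given a single 40 mg kg–1 intraperitoneal dose 30 min before total-body gamma irradiation (137Cs, 4 Gy min–1) at 8 or 9 Gy. Survival followed. Ten mice per subgroup; three independent repeats.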

[8] = molecular target: Cellular tumor antigen p53 (Homo sapiens) (UniProt P04637); test: Inhibition of p53-mediated transactivation of promoter cyclin G in human H1299 cells at 10 uM after 48 hrs by luciferase reporter assay; type: cell-based
[9] = molecular target: Cellular tumor antigen p53 (Homo sapiens) (UniProt P04637); test: Inhibition of p53-dependent transcription of noxa in human MCF7 cells; type: cell-based
Method in brief: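 Northern analysis of MCF7 cells, p53 wild-type and shRNA p53-knockdown. Induction by UV 8.5 J m–2 or Dox […]. RNA isolated 18 h after treatment; 10 µg hybridised with 32P-labelled full-length cDNA probes for Bax, Noxa or Puma. 18S rRNA used as loading control.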

[10] = molecular target: Cellular tumor antigen p53 (Homo sapiens) (UniProt P04637); test: Inhibition of p53-dependent transcription of puma in human U2OS cells; type: cell-based
Method in brief: (§1)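 Northern analysis of U2OS cells, p53 wild-type and shRNA p53-knockdown. Induction by UV 8.5 J m–2 or Dox […]. RNA isolated 18 h after treatment; 10 µg hybridised with 32P-labelled full-length cDNA probes for Bax, Noxa or Puma. 18S rRNA used as loading control.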

[11] = molecular target: Cellular tumor antigen p53 (Homo sapiens) (UniProt P04637); test: Inhibition of p53-dependent transcription of puma in doxorubicin-induced human U2OS cells; type: cell-based; method in brief: as §1
[12] = molecular target: Cellular tumor antigen p53 (Homo sapiens) (UniProt P04637); test: Inhibition of p53-dependent transcription of bax in human U2OS cells; type: cell-based; method in brief: as §1
[13] = molecular target: Cellular tumor antigen p53 (Homo sapiens) (UniProt P04637); test: Inhibition of p53-dependent transcription of bax in doxorubicin-induced human U2OS cells; type: cell-based; method in brief: as §1
H1299 = test: Inhibition of TNFalpha induced NF-kappaB activation in human H1299 cells; type: cell-based
[14] = molecular target: Cellular tumor antigen p53 (Mus musculus) (UniProt P02340); test: Inhibition of p53-dependent transcription of puma in gamma-stimulated mouse thymocyte
Target sequence in this assay (P02340 whole entry): as above

Homo sapiens = organism: Homo sapiens; test: Induction of p21 mRNA expression in gamma-stimulated human SK-MEL-29 cells; type: functional
Method in brief: (§2)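 Wild-type and p53-deficient cell pairs stimulated with 5-FU ([…] as printed) or gamma irradiation (10 or 15 Gy); p21 mRNA quantified by real-time PCR; means ± s.d., n = 3.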

BJ = test: Induction of p21 mRNA expression in human BJ cells; type: functional, cell-based; method in brief: as §2
MCF7 [15] = test: Induction of Puma gene expression in UV-induced human MCF7 cells; type: functional, cell-based
Method in brief: (§3)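 Northern blot: 10 mg RNA (so in the source) isolated 18 h after UV (8.5 J m–2) or doxorubicin (125 mg ml–1 as printed) from MCF7 or U2OS cells and p53-knockdown (lentiviral shRNA) counterparts; hybridized with 32P-labeled full-length cDNA probes for Bax, Noxa, Puma; 18S rRNA loading control.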

MCF7 [16] = test: Induction of Bax gene expression in UV-induced human MCF7 cells; type: functional, cell-based; method in brief: as §3
U2OS [17] = test: Induction of Puma gene expression in human U2OS cells; type: functional, cell-based; method in brief: as §3
U2OS [18] = test: Induction of Puma gene expression in doxorubicin-induced human U2OS cells; type: functional, cell-based; method in brief: as §3
U2OS [19] = test: Induction of Noxa gene expression in human U2OS cells; type: functional, cell-based; method in brief: as §3
U2OS [20] = test: Induction of Noxa gene expression in doxorubicin-induced human U2OS cells; type: functional, cell-based; method in brief: as §3
U2OS [21] = test: Induction of Bax gene expression in doxorubicin-induced human U2OS cells; type: functional, cell-based; method in brief: as §3
Thymocyte [22] = test: Induction of Puma gene expression in gamma-induced mouse thymocytes; type: functional, cell-based
[23] = molecular target: Cellular tumor antigen p53 (Mus musculus) (UniProt P02340); test: Binding affinity to p53 in gamma irradiated mouse thymocyte assessed as cytosolic p21 concentration at 10 uM after 2 hrs
Target sequence in this assay (P02340 whole entry): as above

Thymocyte [24] = test: Induction of p21 mRNA expression in gamma-stimulated mouse thymocytes
[25] = molecular target: Cellular tumor antigen p53 (Mus musculus) (UniProt P02340); test: Inhibition of p53-mediated transactivation of p21 in gamma-stimulated mouse ConA cells at 10 uM after 6 hrs
Target sequence in this assay (P02340 whole entry, looked up): as the sequence (P02340 whole entry) above

Chain of Cellular tumor antigen p53 (Homo sapiens) (P04637 whole entry, looked up): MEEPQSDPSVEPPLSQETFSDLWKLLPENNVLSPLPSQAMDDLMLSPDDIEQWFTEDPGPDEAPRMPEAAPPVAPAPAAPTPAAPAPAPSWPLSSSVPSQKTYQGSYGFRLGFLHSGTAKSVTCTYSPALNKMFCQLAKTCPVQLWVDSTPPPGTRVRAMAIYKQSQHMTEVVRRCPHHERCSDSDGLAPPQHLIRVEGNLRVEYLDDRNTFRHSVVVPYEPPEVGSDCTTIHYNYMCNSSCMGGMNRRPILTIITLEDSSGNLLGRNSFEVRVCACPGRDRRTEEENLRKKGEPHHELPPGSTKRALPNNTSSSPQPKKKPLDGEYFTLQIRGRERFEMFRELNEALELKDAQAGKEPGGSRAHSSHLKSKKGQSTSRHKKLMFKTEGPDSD

## NS(=O)(=O)C#Cc1ccccc1
[1]
  Activity: Active
[2]
  Activity: Active
Thymocyte [3]
  Activity: inactive
[4]
  Activity: Active
[5]
  inhibition: inactive
HeLa
  Activity: inactive
WI-38
  Activity: inactive
[6]
  inhibition: Active
[7]
  inhibition: Active
Mus musculus
  Activity: 50%
[8]
  inhibition: inactive
[9]
  inhibition: inactive
[10]
  inhibition: inactive
[11]
  inhibition: inactive
[12]
  inhibition: inactive
[13]
  inhibition: inactive
H1299
  inhibition: inactive
[14]
  inhibition: inactive
Homo sapiens
  Activity: inactive
BJ
  Activity: inactive
MCF7 [15]
  Activity: inactive
MCF7 [16]
  Activity: inactive
U2OS [17]
  Activity: inactive
U2OS [18]
  Activity: inactive
U2OS [19]
  Activity: inactive
U2OS [20]
  Activity: inactive
U2OS [21]
  Activity: inactive
Thymocyte [22]
  Activity: inactive
[23]
  Activity: inactive
Thymocyte [24]
  Activity: inactive
[25]
  inhibition: inactive
